According to ChEMBL document CHEMBL4130438, “6,7-Seco-ent-Kauranoids Derived from Oridonin as Potential Anticancer Agents” (J Nat Prod, 2017):
The source made the active and inactive calls. The calls are words filed in the database; no cut-off is given here.

What was measured:
[1] = test system: MCF7; assay: Induction of apoptosis in human MCF7 cells assessed as necrotic cells at 2 uM after 24 hrs by Annexin-V FITC/propidium iodide staining based flow cytometry (reference value: 0.610%); type: functional
[2] = test system: MCF7; assay: Induction of apoptosis in human MCF7 cells assessed as late apoptotic cells at 2 uM after 24 hrs by Annexin-V FITC/propidium iodide staining based flow cytometry (reference value: 0.290%); type: functional
[3] = test system: MCF7; assay: Induction of apoptosis in human MCF7 cells assessed as viable cells at 0.50 uM after 24 hrs by Annexin-V FITC/propidium iodide staining based flow cytometry (reference value: 97.5%); type: functional; conditions: MCF7, 24 h, read-out: Activity
[4] = test system: MCF7; assay: Induction of apoptosis in human MCF7 cells assessed as increase in Bax expression level after 48 hrs by Western blot analysis; type: functional, cell-based
[5] = test system: MCF7; assay: Cell cycle arrest in human MCF7 cells assessed as accumulation at G2/M phase after 48 hrs by propidium iodide staining based flow cytometry; type: functional
[6] = test system: MCF7; assay: Induction of apoptosis in human MCF7 cells assessed as late apoptotic cells at 0.50 uM after 24 hrs by Annexin-V FITC/propidium iodide staining based flow cytometry (reference value: 0.290%); type: functional
[7] = test system: MCF7; assay: Induction of apoptosis in human MCF7 cells assessed as decrease in mitochondrial membrane potential measured after 36 hrs by JC-1 staining based fluorescence microscopy; type: functional, cell-based
Method in brief: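 MCF-7 cells treated 36 h across a range of concentrations, then loaded with 10 μg/mL JC-1 for 30 min at 37 °C and washed in PBS. Monomer fluorescence read at ex 490/em 535 nm and aggregate fluorescence at ex 525/em 600 nm, by plate reader or fluorescence microscopy. Run in triplicate.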

[8] = test system: MCF7; assay: Inhibition of colony formation in human MCF7 cells up to 600 nM incubated for 24 hrs followed by removal of media measured after 10 days by crystal violet staining based microscopy; type: functional, cell-based
Method in brief: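 300 MCF-7 cells per well plated and incubated overnight, then exposed for 24 h to graded concentrations in DMSO (DMSO-only control). Medium removed and cells grown 10 days. Fixed in methanol 15 min, stained with 0.1% crystal violet 15 min; colonies of >50 cells counted. At least three independent experiments.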

[9] = test system: MCF7; assay: Cell cycle arrest in human MCF7 cells assessed as accumulation at S phase at 0.50 uM after 48 hrs by propidium iodide staining based flow cytometry (reference value: 17.01%); type: functional
[10] = test system: MCF7; assay: Cytotoxicity against human MCF7 cells assessed as decrease in cell viability after 24 hrs by LDH release assay; type: functional, cell-based
Method in brief: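 MCF-7 and Bel-7402 cells seeded at ~5 × 10^3 per well for 24 h, then exposed to compounds. LDH released into the medium measured with CytoTox-ONE reagent (10 min, ambient temperature) followed by stop solution. Fluorescence read at ex 560/em 590 nm.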

[11] = test system: MCF7; assay: Induction of apoptosis in human MCF7 cells assessed as necrotic cells at 0.25 uM after 24 hrs by Annexin-V FITC/propidium iodide staining based flow cytometry (reference value: 0.610%); type: functional
[12] = test system: MCF7; assay: Induction of apoptosis in human MCF7 cells assessed as late apoptotic cells at 1 uM after 24 hrs by Annexin-V FITC/propidium iodide staining based flow cytometry (reference value: 0.290%); type: functional
[13] = test system: MCF7; assay: Cell cycle arrest in human MCF7 cells assessed as accumulation at G2/M phase at 1 uM after 48 hrs by propidium iodide staining based flow cytometry (reference value: 12.72%); type: functional
[14] = test system: MCF7; assay: Cell cycle arrest in human MCF7 cells assessed as accumulation at S phase at 0.25 uM after 48 hrs by propidium iodide staining based flow cytometry (reference value: 17.01%); type: functional
[15] = test system: MCF7; assay: Induction of apoptosis in human MCF7 cells assessed as necrotic cells at 1 uM after 24 hrs by Annexin-V FITC/propidium iodide staining based flow cytometry (reference value: 0.610%); type: functional
[16] = test system: MCF7; assay: Induction of apoptosis in human MCF7 cells assessed as early apoptotic cells at 0.25 uM after 24 hrs by Annexin-V FITC/propidium iodide staining based flow cytometry (reference value: 1.60%); type: functional
[17] = test system: Mus musculus; assay: Toxicity in ICR mouse xenografted with […] cells assessed as effect on body weight loss at 10 to 20 mg/kg, iv qd administered for 14 consecutive days; type: organism-based; conditions: in vivo
Method in brief: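 Male ICR mice, five weeks old, implanted s.c. in the right flank with 1 × 10^6 H22 cells. After 7 days, randomised into groups of eight. Given i.v. once daily for 14 days, 10 or 20 mg/kg in 10% DMF/2% poloxamer/88% saline; negative controls received 0.9% saline i.v., positive control 20 mg/kg oridonin. Body weight and tumour volume (L × W²/2) recorded every 2 days. Tumours excised and weighed at sacrifice; inhibition (%) = (1 − treated/control mean tumour weight) × 100.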

## C=C1C(=O)[C@@]23C(=O)OC[C@]4(C=CCC(C)(C)[C@H]4C=O)[C@@H]2CC[C@@H]1[C@H]3OC(=O)c1ccc(F)cc1
[1]
  Activity: 2.74%
[2]
  Activity: 24.7%
[3]
  viability at 0.5 µM: 81.7%
[4]
  Activity: Dose-dependent effect
[5]
  Activity: Dose-dependent effect
[6]
  Activity: 7.68%
[7]
  Activity: Dose-dependent effect
[8]
  inhibition: Active
[9]
  Activity: 15.71%
[10]
  Activity: inactive
[11]
  Activity: 0.649%
[12]
  Activity: 15.9%
[13]
  Activity: 21.23%
[14]
  Activity: 18.3%
[15]
  Activity: 1.93%
[16]
  Activity: 6.67%
[17]
  Activity: Non-Toxic
